Results published in ChEMBL document CHEMBL4837220, “Development of tricyclic N-benzyl-4-hydroxybutanamide derivatives as inhibitors of GABA transporters mGAT1-4 with anticonvulsant, antinociceptive, and antidepressant activity” (Eur J Med Chem, 2021).
The source made the active and inactive calls.

Columns and labels:
Mus musculus [1] = assay: Antidepressant activity in Albino Swiss (CD-1) mouse assessed as reduction in immobility time at 30 mg/kg, ip measured for last 4 mins of 6 mins test by forced swim test relative to control; format: functional; design: scale not given: the % may be the effect or the level left
Mus musculus [2] = assay: Antidepressant activity in Albino Swiss (CD-1) mouse assessed as reduction in immobility time at 8 mg/kg, ip measured for last 4 mins of 6 mins test by forced swim test relative to control; format: functional; design: scale not given: the % may be the effect or the level left
[3] = target: T1, Sodium- and chloride-dependent GABA transporter 1 (Mus musculus, UniProt P31648); assay: Inhibition of NO711 binding to mouse GAT1 expressed in human HEK293 cell line by MS binding assay
[4] = target: Sodium- and chloride-dependent GABA transporter 1 (Mus musculus) (UniProt P31648); assay: Residual NO711 binding to mouse GAT1 expressed in human HEK293 cell line at 100 uM by MS binding assay relative to control
[5] = Hepatotoxicity in human HepG2 cells at 50 uM incubated for 72 hrs by MTS assay; format: cell-based; details: hepg2, 72 h
Summary of the method: (§1)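 Cells (HEK-293 or HepG2) were seeded at 0.7×10^4 per well and grown at 37 °C, 5% CO₂. Compounds at 0.1–100 µM were added in quadruplicate for 72 h, with 1% DMSO in medium as control. Viability was read by MTS absorbance at 492 nm. Analysis by one-way ANOVA with Bonferroni.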

Mus musculus [6] = assay: Anticonvulsant activity in CD-1 mouse assessed as elevation of seizure threshold at 100 mg/kg, ip measured by electroconvulsive threshold test relative to control; format: functional
Mus musculus [7] = assay: Anxiolytic-like activity in Albino Swiss (CD-1) mouse at 30 mg/kg, ip by four plate test; format: functional, organism-based
Summary of the method: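 Male CD-1 mice were dosed i.p. 60 min before test. After 15 s habituation on a four-plate floor, a 60 s test followed. Each plate-to-plate crossing triggered a 0.8 mA, 0.5 s shock. The number of punished crossings was counted. Analysis by one-way ANOVA with Dunnett.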

[8] = target: T1, Sodium- and chloride-dependent GABA transporter 1; assay: Inhibition of mouse GAT1 expressed in human HEK293 cell line assessed as inhibition of [3H]GABA uptake measured after 40 mins by […]; format: cell-based
[9] = Effect on locomotor activity in Albino Swiss (CD-1) mouse at 30 mg/kg, ip after 24 to 30 mins; format: ADME, organism-based; details: in vivo, time 24-30 min
Summary of the method: (§2)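 Male CD-1 mice were habituated to activity cages for 15 min, then dosed i.p. 60 min before test. Light-beam crossings were counted over 30 min in 6-min bins (0–30 min). Analysis by repeated measures ANOVA with Bonferroni.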

Mus musculus [10] = assay: Anxiolytic-like activity in Albino Swiss (CD-1) mouse assessed as increase in time spent in open arm at 30 mg/kg, ip measured for 5 mins by elevated plus maze test; format: functional, organism-based
Summary of the method: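 Male CD-1 mice were dosed i.p. 60 min before test. Each was placed in the centre of the plus maze facing a closed arm and video-recorded for 5 min. Measures were time in open arms and % open-arm entries of all entries. Analysis by one-way ANOVA with Dunnett; n = 7–10.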

HEK293 = assay: Cytotoxicity in human HEK293 cells assessed as reduction in cell viability at 1 uM incubated for 72 hrs by MTS assay; format: cell-based; details: hek293, 72 h; summary of the method: as §1
Mus musculus [11] = assay: Anticonvulsant activity in Albino Swiss (CD-1) mouse assessed as tonic seizures at 100 mg/kg, ip measured after 0.2 secs by maximal electroshock seizure test; format: functional; details: time 0.2 sec, 5.556e-05 h
Summary of the method: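 Male CD-1 mice (18–22 g), dosed i.p. 60 min before test. A 25 mA, 0.2 s stimulus was given via auricular electrodes. Endpoint was tonic hind limb extension, expressed as % of mice with extension per group; n = 6.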

Mus musculus [12] = assay: Anticonvulsant activity in Albino Swiss (CD-1) mouse model of pilocarpine-induced status epilepticus assessed as reduction in latency to occurrence of status epilepticus at 100 mg/kg, […]; format: functional, organism-based
Mus musculus [13] = assay: Antinociceptive activity in Albino Swiss (CD-1) mouse model of formalin-induced paw edema at 30 mg/kg, ip pre-treated for 30 mins followed by formalin-stimulation and measured for 15 to 30 mins by formalin test
GABA transporter 4 = target: T2, GABA transporter 4 (Mus musculus, UniProt P31650); assay: Inhibition of mouse GAT4 expressed in human HEK293 cell line assessed as inhibition of [3H]GABA uptake measured after 40 mins by […]; format: cell-based
T2 sequence (P31650 whole entry): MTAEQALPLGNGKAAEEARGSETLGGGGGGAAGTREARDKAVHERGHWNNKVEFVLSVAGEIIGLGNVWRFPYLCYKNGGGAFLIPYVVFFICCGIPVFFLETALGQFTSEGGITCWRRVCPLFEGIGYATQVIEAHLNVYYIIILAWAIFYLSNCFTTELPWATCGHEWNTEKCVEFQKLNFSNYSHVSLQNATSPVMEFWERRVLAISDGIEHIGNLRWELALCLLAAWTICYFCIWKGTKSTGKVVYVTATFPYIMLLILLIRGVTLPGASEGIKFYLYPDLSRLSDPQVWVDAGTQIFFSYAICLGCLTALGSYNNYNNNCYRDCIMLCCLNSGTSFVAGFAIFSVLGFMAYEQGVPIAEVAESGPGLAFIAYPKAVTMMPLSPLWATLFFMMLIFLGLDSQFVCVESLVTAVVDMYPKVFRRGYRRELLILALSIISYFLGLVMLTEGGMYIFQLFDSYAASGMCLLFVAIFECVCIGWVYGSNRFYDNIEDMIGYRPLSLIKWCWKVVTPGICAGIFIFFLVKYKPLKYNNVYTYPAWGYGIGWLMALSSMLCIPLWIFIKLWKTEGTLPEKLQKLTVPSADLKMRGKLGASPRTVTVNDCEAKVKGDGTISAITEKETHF

Mus musculus [14] = assay: Anticonvulsive activity in Albino Swiss (CD-1) mouse assessed as protection against pentylenetetrazole-induced seizure at 100 mg/kg, ip administered 60 mins prior to pentylenetetrazole challenge and measured for 30 mins; format: functional, organism-based
Summary of the method: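 Male CD-1 mice were given test compound or vehicle i.p. and 60 min later PTZ 100 mg/kg s.c. Mice were observed singly for 30 min, recording latency to first seizure episode and number of seizure episodes. Analysis by one-way ANOVA with Dunnett; n = 10–12.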

Mus musculus [15] = assay: Antidepressant-like activity in C57BL/6J mouse assessed as decrease in immobility time at 30 mg/kg, ip measured during last 4 mins of 6 mins test by tail suspension test
[16] = Hepatotoxicity in human HepG2 cells at 25 uM incubated for 72 hrs by MTS assay; format: cell-based; details: hepg2, 72 h; summary of the method: as §1
GABA transporter 2 = target: T3, GABA transporter 2 (Mus musculus, UniProt P31651); assay: Inhibition of mouse GAT2 expressed in human HEK293 cell line assessed as inhibition of [3H]GABA uptake measured after 40 mins by […]; format: cell-based
T3 sequence (P31651 whole entry): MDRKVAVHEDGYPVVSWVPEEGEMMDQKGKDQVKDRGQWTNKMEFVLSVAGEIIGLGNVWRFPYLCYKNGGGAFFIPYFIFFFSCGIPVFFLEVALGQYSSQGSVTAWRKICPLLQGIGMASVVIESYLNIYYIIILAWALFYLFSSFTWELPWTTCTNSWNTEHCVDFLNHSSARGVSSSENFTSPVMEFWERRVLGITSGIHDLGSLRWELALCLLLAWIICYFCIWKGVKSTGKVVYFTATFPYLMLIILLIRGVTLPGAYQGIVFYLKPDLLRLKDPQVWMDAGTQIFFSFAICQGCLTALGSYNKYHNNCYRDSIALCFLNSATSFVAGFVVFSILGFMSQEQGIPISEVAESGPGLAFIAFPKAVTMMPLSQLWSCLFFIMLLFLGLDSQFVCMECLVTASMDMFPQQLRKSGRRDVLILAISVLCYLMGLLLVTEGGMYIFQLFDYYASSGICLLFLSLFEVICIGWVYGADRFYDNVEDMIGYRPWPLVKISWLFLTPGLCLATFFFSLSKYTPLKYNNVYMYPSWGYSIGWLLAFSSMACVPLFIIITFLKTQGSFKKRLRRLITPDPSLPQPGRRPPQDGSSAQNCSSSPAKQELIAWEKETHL

[17] = Hepatotoxicity in human HepG2 cells at 100 uM incubated for 72 hrs by MTS assay; format: cell-based; details: hepg2, 72 h; summary of the method: as §1
Mus musculus [18] = assay: Antinociceptive activity in Albino Swiss (CD-1) mouse model of formalin-induced paw edema assessed as reduction in duration of nocifensive response by measuring licking/biting time at 30 mg/kg, ip pre-treated for 30 mins followed by formalin-stimulation and measured up to 5 mins; format: functional, organism-based
[19] = Effect on locomotor activity in Albino Swiss (CD-1) mouse at 30 mg/kg, ip; format: ADME, organism-based; details: in vivo; summary of the method: as §2
Mus musculus [20] = assay: Antidepressant activity in CD-1 mouse assessed as reduction in immobility time at 30 mg/kg, ip measured for last 4 mins of 6 mins test by forced swim test; format: functional, organism-based
Summary of the method: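 Male CD-1 mice, dosed i.p. 60 min before test. Mice were placed singly in cylinders with 10 cm water at 23–25 °C. Immobility (passive floating) was scored during the final 4 min of a 6-min session. Analysis by one-way ANOVA with Dunnett versus vehicle.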

Row | Compound | Activity (Mus musculus [2]) | residual activity [4] [%] | Activity [5] | Activity (Mus musculus [6]) [%] | Activity (Mus musculus [7]) | IC50 [8] [µM] | Activity (Mus musculus [10]) | Activity (HEK293) | Activity (Mus musculus [11]) [%] | Activity (Mus musculus [12]) | Activity (Mus musculus [13]) | IC50 (GABA transporter 4) [µM] | Activity (Mus musculus [15]) | Activity [16] | IC50 (GABA transporter 2) [µM] | Activity [17] | further results
1 | Cc1ccsc1C(=CCCN1CCC[C@@H](C(=O)O)C1)c1sccc1C [TIAGABINE] | 59% | – | – | – | – | – | – | – | – | – | – | – | – | – | – | – | Activity (Mus musculus [1]): 97.4%; pKi [3]: 7.43
2 | CN(CCC=C1c2ccccc2C=Cc2ccccc21)C(CCO)C(=O)NCc1ccccc1 (centres undefined) | Dose-Dependent Effect | 75 | Toxic | 43 | inactive | 21.9 | inactive | Non-Toxic | 83 | inactive | Active | 9.55 | Active | Non-Toxic | 15.5 | Toxic | Activity [9]: Non-Toxic; Activity (Mus musculus [14]): inactive
3 | Cc1ccc(CNC(=O)C(CCO)N(C)CCC=C2c3ccccc3CCc3ccccc32)cc1 (centres undefined) | – | 53 | Toxic | 90 | inactive | 14.1 | inactive | Non-Toxic | 83 | Active | Active | 10.7 | Active | Non-Toxic | 4.57 | Toxic | Activity (Mus musculus [18]): Active; Activity [19]: Non-Toxic; Activity (Mus musculus [20]): Active
